Published values pooled from the literature.
Each line is one published result; the experiments were not run side by side.
Target: TGF-beta receptor type-2 (TGFBR2, Homo sapiens, UniProt P37173)

SMILES | read-out | mode | technique | tested at | quantity | value
CC(C)(C)c1cc(C=C(C#N)C#N)cc(Br)c1O | enzyme activity | inhibitor | – | 0.5 µM | remaining activity | 93.8%
COc1ncccc1-c1cnn2ccc(N3CCN(C(=O)OC(C)C)CC3)nc12 | binding | – | competition with immobilised ligand | 1 µM | remaining binding | 100%
Cc1nn(C)cc1-c1nc2c(N3CCN(Cc4ccc(Cl)cc4)CC3)c(Cl)cnc2[nH]1 | binding | – | competition with immobilised ligand | 1 µM | remaining binding | 100%
O=c1[nH]c2ccccc2n1C1CCN(Cc2ccc(-c3[nH]c4cc5ncnc5cc4nc3-c3ccccc3)cc2)CC1 | cell-free assay | – | – | 0.5 µM | remaining signal | 95.5%
N#CC1(c2ccccn2)CCN(Cc2cc(C(=O)O)c(=O)n3ccccc23)CC1 | cell-free assay | – | competition with immobilised ligand | 1 µM | remaining binding | 93%
COc1cc(Nc2ncc(F)c(Nc3ccc4c(n3)NC(=O)C(C)(C)O4)n2)cc(OC)c1OC | binding | – | – | 10 µM | inhibition | 75%
Cn1cncc1[C@](O)(COc1ccc(C#N)cc1-c1ccc(OC(F)(F)F)cc1)c1ccc(C#N)cc1 | cell-free assay | – | competition with immobilised ligand | 1 µM | remaining binding | 100%
Nc1ncc(-c2nc(N3CCOCC3)nc(N3CCOCC3)n2)c(C(F)F)n1 | cell-free assay | – | competition with immobilised ligand | 10 µM | remaining binding | 69%
